NS3 helicase inh: blocks Hepatitis C virus NS3 helicase unwinding | 0.56% of 290,000 active | NS3 helicase DNA unwinding, Cy5 molecular beacon fluorescence | AID 1800 | inhibition, % at 10.9 µM;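 active = inhibition above the mean of all tested compounds plus 3 SD, set per campaign, cut at about 35% in these data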
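Measured by: Cy5 fluorescence, 0 and 60 min reads / Assay system: NS3 helicase fragment of HCV / Control set: low DMSO, high thioflavine S at 110 µM / Times: 1 h reaction at 25 °C, ATP-initiated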
DNMT1 inh: inhibitors of human DNMT1; P26358; DNMT1 molecular beacon, Hinp1I cleavage, fluorescence; inhibition (reported as % activation of signal), % at 10 µM; 0.83% of 360,000 active
CASP6 VEID inh: blocks human caspase-6 cleavage activity. P55212. 0.53% of 350,000 active. purified caspase-6, Z-VEID-R110 cleavage fluorescence. AID 686996. inhibition, % at 12.5 µM;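 active = mean inhibition across replicates at least about 35%, with every replicate also reaching that limit, limit read from the data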
NSD2 inh: inhibitors of human histone methyltransferase NSD2; O96028; NSD2 peptide methylation, AlphaScreen, 120 min; inhibition, % at 12.5 µM; 0.54% of 310,000 active
Alpha artifact: counter-screen for NSD2 inhibitors: AlphaScreen artifacts | AID 1053174 | AlphaScreen artifact counterscreen, preloaded methylated H4 peptide | 9.4% of 1,500 active | AC35, µM (doses to about 10 µM) | shares compounds with NSD2 inh; call rule not given here
Numbers stand for hits; i = inactive; nt = no result given. An excerpt weighted towards active compounds, which were near 1.5% of everything screened. Cut-off read from the data, not from the text of the source, unless noted: active = inhibition above about 50%; inactive = the rest.

SMILES | NS3 helicase inh | DNMT1 inh | CASP6 VEID inh | NSD2 inh | Alpha artifact
COc1ccccc1C(NC(=O)C1CCN(CCOc2ccc3ccccc3c2)CC1)c1ccccn1 (stereo not drawn) | nt | i | i | i | nt
Cc1ccc(NC(=O)CCN2CCN(C/C=C/c3ccccc3)CC2)cc1C | i | i | nt | 64.4 | i
O=C(O)CN1C(=O)/C(=C\c2cc(Br)ccc2OCc2ccc(F)cc2)SC1=S | i | i | 39 | 104 | i
Cc1ccc(Nc2nnc(SCC(=O)Nc3ccc(S(=O)(=O)N4CCOCC4)cc3)s2)cc1 | i | i | nt | 61.6 | i
CC(C)NC(=O)Nc1ccc2c(c1)C(=O)N([C@H](C)CO)C[C@H](C)[C@H](CN(C)S(=O)(=O)c1cn(C)cn1)OCCCC[C@H](C)O2 | nt | nt | i | nt | nt
COC1=CC(=O)C(OC)=C(OC)C1=O | nt | i | i | 100.7 | i
O=C1C(=Cc2ccco2)CCC1=Cc1ccco1 | nt | i | 88.1 | 141.4 | i
Cc1ccc(Cl)c(OCC(=O)Nc2cc(S(=O)(=O)N3CCOCC3)ccc2N2CCCC2)c1 | i | i | i | 73.0 | i
O=C1C(Nc2cccc(O)c2)=C(N2CCCCC2)C(=O)c2ccccc21 | i | i | nt | 64.1 | i
Cc1cccc(N(CC(=O)NC(C)(C)C)C(=O)CS(=O)CC(=O)Nc2ccc3c(c2)OCO3)c1 (stereo not drawn) | i | i | i | 52 | i
O=S(=O)(Nc1nc2ccccc2nc1NCc1ccco1)c1ccc(Cl)cc1 | i | i | nt | i | nt
Oc1ccc2c(c1)OCC1(O)Cc3cc(O)c(O)cc3C21 (stereo not drawn) | nt | i | i | nt | nt
CCCCn1c(Cn2nc(C(=O)O)c3ccccc3c2=O)nc2cc(S(N)(=O)=O)ccc21 | i | i | i | 102.5 | i
CCN1CCc2nc(SCC(=O)Nc3ccc(OC)cc3)c(C#N)cc2C1 | i | i | nt | i | nt
Cc1ccc(-c2ccc([C@@H]3[C@@H](CO)N4CCCCN(S(=O)(=O)c5cccc(C)c5)C[C@H]34)cc2)cc1 | nt | nt | i | nt | nt
COc1ccccc1-c1ccc([C@H]2[C@@H](CO)N[C@@H]2CNC(=O)C2CCCC2)cc1 | nt | nt | i | nt | nt
O=C(Nc1ccc(O)cc1)C1CC=CCC1 (stereo not drawn) | i | i | nt | 126.3 | i
C[C@@H]1CN([C@@H](C)CO)C(=O)c2cc(NC(=O)CCC(F)(F)F)ccc2O[C@H]1CN(C)C(=O)Nc1ccc(C(F)(F)F)cc1 | nt | nt | i | nt | nt
O=C(C[C@@H]1C=C[C@H](NC(=O)c2ccccc2)[C@H](CO)O1)NCCc1ccncc1 | nt | nt | i | nt | nt
COC(=O)COc1ccc(C2Nc3c(Cl)ccc(C(=O)O)c3C3C=CCC32)cc1 (stereo not drawn) | i | i | i | i | nt
Nc1nc(O)c(Sc2ccccc2[N+](=O)[O-])c(=O)[nH]1 | i | i | i | 53.6 | i
CCOc1cc(NC2CS(=O)(=O)CC2O)c(OCC)cc1NC(=O)c1ccccc1 (stereo not drawn) | i | i | nt | 61 | i
NNc1ncnc2scc(-c3ccc(Cl)cc3)c12 | i | i | i | i | nt
COc1cc(/C=C/C(=O)OCC(=O)NNC(=O)c2cc(Cl)ccc2OC)ccc1O | nt | i | i | 63.0 | i
CC1CCN(C2=C(NS(=O)(=O)c3ccc(Br)cc3)C(=O)c3ccccc3C2=O)CC1 | i | i | i | i | nt
SMILES | NS3 helicase inh | DNMT1 inh | CASP6 VEID inh | NSD2 inh | Alpha artifact
Cc1ccc(Cl)cc1N1CCN(C(=O)c2ccc3nc[nH]c3c2)CC1 | i | i | i | 51.4 | i
CC(C)NC(=O)N1C[C@H]2[C@@H](c3ccccc31)[C@@H](CO)N2C(=O)c1ccc(F)cc1 | nt | nt | i | nt | nt
CC1=NOC(=O)/C1=C\c1ccc(-c2ccccc2Br)o1 | i | 51.7 | i | 68.9 | i
COc1ccc(-c2cn[nH]c2N)cc1 | i | i | nt | 62.6 | i
CO[C@@H]1CN(C)C(=O)c2ccc(NC(=O)c3cccc(F)c3)cc2OC[C@H](C)N(CC2CC2)C[C@@H]1C | nt | nt | i | nt | nt
COc1ccc(NC(=O)N(C)C[C@H]2OCCCC[C@H](C)Oc3ccc(NS(=O)(=O)c4ccccc4)cc3C(=O)N([C@@H](C)CO)C[C@H]2C)cc1 | nt | nt | i | nt | nt
Cc1ccc(CSc2nc3c(c(=O)[nH]2)C(c2ccncc2)C2=C(CCCC2=O)N3)cc1 (stereo not drawn) | i | i | nt | 126.7 | i
O=C(C[C@H]1C=C[C@H](NS(=O)(=O)c2ccccc2)[C@@H](CO)O1)NCc1ccccc1F | nt | nt | i | nt | nt
C[C@@H]1CN([C@@H](C)CO)C(=O)c2cc(C3=CCCC3)cnc2O[C@@H]1CN(C)Cc1ccc(C(=O)O)cc1 | nt | nt | i | nt | nt
Cc1cc(S(=O)(=O)NCc2cccnc2)ccc1F | i | i | i | 59 | i
Cc1ccccc1S(=O)(=O)NCC[C@@H]1CC[C@@H](NC(=O)Nc2cccc(Cl)c2)[C@H](CO)O1 | nt | nt | i | nt | nt
NCCCCCNC(=O)[C@@H]1C[C@@H]2C(=O)N[C@@H](Cc3ccccc3)C(=O)N2[C@@H]1c1ccc(O)cc1 | nt | nt | i | nt | nt

Screens as filed in PubChem BioAssay.
